Calls of active or inactive are those of the source. No cut-off for these calls is given here.
Assays:
[1] = Inhibition of bovine brain tubulin polymerization preincubated for 15 mins followed by GTP addition and measured after 20 mins; set-up: species or system Bos taurus
Tubulin (Homo sapiens) [2] = biological target: T1, Tubulin (Homo sapiens) (UniProt P68371+Q9H4B7+P0DPH7+P68366+Q13509+Q71U36+P04350+Q3ZCM7+P07437+P68363+Q9BQE3+Q6PEY2+Q13885+Q9BVA1+Q9BUF5); assay: Inhibition of [3H]colchicine binding to tubulin (unknown origin) at 5 uM relative to control; format: protein-complex assay
In short: (§1)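 Tubulin at 1.0 μM (0.1 mg/mL), [3H]colchicine at 5.0 μM, compounds at 5 or 50 μM. Bound colchicine measured by DEAE-cellulose filter method; triplicate experiments.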

Tubulin (Homo sapiens) [3] = biological target: T1, Tubulin (Homo sapiens); assay: Inhibition of [3H]colchicine binding to tubulin (unknown origin) at 50 uM relative to control; format: protein-complex assay; in short: as §1
[4] = Cytotoxicity against human HPDE cells measured after 48 hrs by CellTiter 96 Aqueous One Solution Cell Proliferation Assay; format: toxicity, cell-based
MCF7 = assay: Antiproliferative activity against human MCF7 cells assessed as cell growth inhibition measured after 48 hrs by sulforhodamine B assay; format: functional, cell-based; conditions: MCF7, 48 h
In short: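 MCF-7 cells grown 24 h without drug, then 48 h with varying compound concentrations. Total cell protein measured by sulforhodamine B assay; IC50 for growth inhibition derived.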

[5] = Disruption of microtubule network in rat A10 cells incubated for 18 hrs by fluorescence microscopic analysis; format: cell-based
In short: (§2)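 A-10 cells on glass coverslips exposed to a range of compound concentrations for 18 h. Cells fixed, microtubules stained with β-tubulin antibody, nuclei with DAPI, then viewed by fluorescence microscopy. Microtubule loss estimated visually, EC50 taken from dose-response curves, two independent experiments.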

HCT-116 = assay: Cytotoxicity against human HCT-116 cells measured after 48 hrs by CellTiter 96 Aqueous One Solution Cell Proliferation Assay; format: functional, cell-based; conditions: HCT-116, 48 h
MIA PaCa-2 = assay: Cytotoxicity against human MIA PaCa-2 cells at 1.562 to 100 uM measured after 48 hrs by CellTiter 96 Aqueous One Solution Cell Proliferation Assay; format: functional, cell-based; conditions: dose 1.562-100 µM
A10 [6] = assay: Disruption of microtubule network in rat A10 cells at 20 uM incubated for 18 hrs by fluorescence microscopic analysis; format: cell-based; in short: as §2
A10 [7] = assay: Disruption of microtubule network in rat A10 cells at 2.5 uM incubated for 18 hrs by fluorescence microscopic analysis; format: cell-based
In short: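 Rat A-10 cells grown on glass coverslips, exposed 18 h to a range of compound concentrations (single-concentration image at 2.5 μM), then fixed. Microtubules stained by indirect immunofluorescence with β-tubulin antibody, nuclei with 4,6-diamidino-2-phenylindole. Interphase microtubule loss scored visually by fluorescence microscopy against vehicle control.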

A10 [8] = assay: Disruption of microtubule network in rat A10 cells at 15 uM incubated for 18 hrs by fluorescence microscopic analysis; format: cell-based; in short: as §2

| Structure (SMILES) | IC50 [1] [µM] | inhibition (Tubulin (Homo sapiens) [2]) | inhibition (Tubulin (Homo sapiens) [3]) | IC50 at 48 h [4] [µM] | IC50 (MCF7) [µM] | EC50 [5] [µM] | IC50 (HCT-116) [µM] | Activity (MIA PaCa-2) | Activity (A10 [6]) | Activity (A10 [7]) | Activity (A10 [8]) |
| --- | --- | --- | --- | --- | --- | --- | --- | --- | --- | --- | --- |
| COc1ccc(C(=O)c2cc(OC)c(OC)c(OC)c2)cc1O [PHENSTATIN] | 1 | 86% | inactive | > 50 | – | – | – | – | – | – | – |
| COc1cc(/C=C\c2ccccc2B(O)O)cc(OC)c1OC | > 40 | inactive | inactive | > 50 | > 2.5 | 51 | < 5 | Active; Compound Showed Less Toxicity Than Hct-116 Cells | – | – | – |
| COc1cc(/C=C\c2ccc(B(O)O)cc2)cc(OC)c1OC | 10 | 6.4% | 77% | > 50 | 0.48 | 4 | < 5 | – | Active | – | – |
| COc1ccc(C(=O)c2cc(OC)c(OC)c(OC)c2)cc1B(O)O | 12 | 21% | 59% | > 50 | 0.3 | 5 | – | Active; Compound Showed Less Toxicity Than Hct-116 Cells | – | Active | – |
| COc1ccc(/C=C\c2cc(OC)c(OC)c(OC)c2)cc1O [COMBRETASTATIN A4] | – | – | – | > 50 | – | < 0.025 | – | – | – | – | – |
| COc1cc(/C=C\c2cccc(B(O)O)c2)cc(OC)c1OC | 27 | inactive | inactive | > 50 | 0.85 | 9 | < 5 | – | – | – | – |
| COc1cc(/C=C\c2cnc(OC)c(B(O)O)c2)cc(OC)c1OC | 30 | inactive | inactive | > 50 | 0.39 | 9 | < 5 | – | – | – | Active |
| COc1cc(C(=O)c2cnc(OC)c(B(O)O)c2)cc(OC)c1OC | > 40 | inactive | inactive | > 50 | > 2.5 | > 50 | – | – | – | – | – |
| COc1ccc(/C=C\c2cc(OC)c(OC)c(OC)c2)cc1B(O)O | 1.5 | – | 99% | > 50 | – | 0.058 | – | – | – | – | – |

Source: ChEMBL document CHEMBL6096643 (Bioorg Med Chem, 2024)
